Consider one compound from article PMC8569940 (European journal of medicinal chemistry, 2020).

One series concerns the target T1, AURKA (Homo sapiens, UniProt O14965).
T1 sequence (O14965 1-403): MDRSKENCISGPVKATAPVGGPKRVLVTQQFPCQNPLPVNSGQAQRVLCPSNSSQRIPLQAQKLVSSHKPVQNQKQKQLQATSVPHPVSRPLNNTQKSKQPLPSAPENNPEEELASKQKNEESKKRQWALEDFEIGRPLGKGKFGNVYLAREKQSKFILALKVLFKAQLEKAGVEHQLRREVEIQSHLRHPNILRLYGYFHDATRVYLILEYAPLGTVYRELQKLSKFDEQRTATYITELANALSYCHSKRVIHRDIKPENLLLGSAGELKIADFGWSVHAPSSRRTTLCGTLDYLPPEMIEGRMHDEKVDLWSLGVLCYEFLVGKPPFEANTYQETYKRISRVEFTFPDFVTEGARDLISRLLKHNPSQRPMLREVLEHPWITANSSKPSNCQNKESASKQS
In words: Enzyme inhibition AURKA. Type of series: biochemical. The settings on record: tested at 100 μM.

Another series has as its system 4T1 tumor. The series can be described thus: In vivo antitumor effect, orthotopic 4T1 tumor-bearing mice. The settings on record: 2 mg/kg, in comparison with the control group.
For another series, the system named is Kunming mice. The series can be described thus: Acute toxicity study, single intraperitoneal dose. It is filed as in vivo. The essentials: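 Kunming mice, four groups of 8 (half male, half female), each given one intraperitoneal injection of test compound at 10, 20 or 40 mg/kg or vehicle. Mortality and clinical signs in eyes, skin and fur recorded. Body weights measured daily after treatment. Mice dissected to check for ascites and liver volume.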

A further series has as its target JAK2 (Homo sapiens, UniProt O60674). The series can be described thus: Enzyme inhibition JAK2. It is filed as biochemical.
A further series addresses MAPK10 (Homo sapiens, UniProt P53779). In words: Enzyme inhibition MAPK10. It is filed as biochemical. The settings on record: tested at 100 μM.
The test system of another series is MDA-MB-231 cells. In words: Apoptosis detection assay. Type of series: cell-based, human. The essentials: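 MDA-MB-231 cells seeded at 5 × 10^5 cells/mL in six-well plates. Treated with test compound at different concentrations for 24 h (48 h per results text); combretastatin A4 as positive control. Cells trypsinised, washed twice in cold PBS, resuspended in binding buffer, then stained with annexin V-FITC 15 min at room temperature. PI added for a further 15 min in the dark. Read by flow cytometry.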

Where [1] appears, read: female mice, highest dose group (40 mg/kg).

Chain of JAK2 (O60674 whole entry): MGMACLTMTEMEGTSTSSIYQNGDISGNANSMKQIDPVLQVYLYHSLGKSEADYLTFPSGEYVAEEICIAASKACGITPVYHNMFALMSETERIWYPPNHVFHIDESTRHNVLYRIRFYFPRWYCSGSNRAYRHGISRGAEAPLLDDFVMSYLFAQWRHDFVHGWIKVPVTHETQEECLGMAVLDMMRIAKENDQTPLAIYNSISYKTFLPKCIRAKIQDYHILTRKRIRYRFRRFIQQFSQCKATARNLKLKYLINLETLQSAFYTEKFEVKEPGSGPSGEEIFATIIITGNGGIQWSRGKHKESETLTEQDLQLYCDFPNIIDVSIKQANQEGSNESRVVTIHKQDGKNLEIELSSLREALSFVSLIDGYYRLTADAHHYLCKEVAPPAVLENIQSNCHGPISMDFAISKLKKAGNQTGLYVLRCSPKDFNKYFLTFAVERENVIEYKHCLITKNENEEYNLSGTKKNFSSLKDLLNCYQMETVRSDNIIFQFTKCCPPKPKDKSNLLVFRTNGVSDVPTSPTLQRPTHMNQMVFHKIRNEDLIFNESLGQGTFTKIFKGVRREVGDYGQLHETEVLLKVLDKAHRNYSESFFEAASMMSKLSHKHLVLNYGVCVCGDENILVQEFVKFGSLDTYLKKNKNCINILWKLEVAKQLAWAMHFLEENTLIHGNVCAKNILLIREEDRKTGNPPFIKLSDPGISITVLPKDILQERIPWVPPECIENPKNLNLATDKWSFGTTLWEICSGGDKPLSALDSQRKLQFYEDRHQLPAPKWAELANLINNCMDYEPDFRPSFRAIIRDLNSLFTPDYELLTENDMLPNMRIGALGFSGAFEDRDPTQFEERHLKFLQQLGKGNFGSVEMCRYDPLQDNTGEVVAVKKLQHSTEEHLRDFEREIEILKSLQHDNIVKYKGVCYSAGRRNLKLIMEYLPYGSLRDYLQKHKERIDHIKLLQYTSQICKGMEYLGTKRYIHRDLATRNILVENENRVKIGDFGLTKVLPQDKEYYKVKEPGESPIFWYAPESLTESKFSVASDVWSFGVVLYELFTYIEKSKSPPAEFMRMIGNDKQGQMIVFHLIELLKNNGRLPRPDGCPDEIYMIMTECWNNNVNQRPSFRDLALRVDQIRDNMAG
Chain of MAPK10 (P53779 whole entry): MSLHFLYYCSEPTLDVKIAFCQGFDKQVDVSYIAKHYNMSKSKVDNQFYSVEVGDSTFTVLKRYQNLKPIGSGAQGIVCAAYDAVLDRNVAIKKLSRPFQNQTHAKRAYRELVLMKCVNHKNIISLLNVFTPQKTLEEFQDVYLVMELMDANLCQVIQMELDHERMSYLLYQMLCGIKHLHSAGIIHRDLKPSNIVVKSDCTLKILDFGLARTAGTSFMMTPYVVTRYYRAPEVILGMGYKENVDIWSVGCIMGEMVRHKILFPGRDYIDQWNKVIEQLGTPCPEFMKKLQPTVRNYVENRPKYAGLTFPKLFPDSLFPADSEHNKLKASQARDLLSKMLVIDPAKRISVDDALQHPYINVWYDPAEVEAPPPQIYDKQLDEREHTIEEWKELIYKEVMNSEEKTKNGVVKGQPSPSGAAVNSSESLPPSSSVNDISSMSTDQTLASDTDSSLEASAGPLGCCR

For the compound `O=C1C=CC2(C=C1)OCC(=O)N2c1nc(-c2cccc3ccccc23)nn1-c1ccccc1` [Compound 6a, 4-(3-(Naphthalen-1-yl)-1-phenyl-1H-1,2,4-triazol-5-yl)-1-oxa-4-azaspiro[4.5] deca-6,9-diene-3,8-dione], the “effect on AURKA” value on AURKA is “did not have any significant effect”. Further, the “size of the spleen and liver” value with 4T1 tumor is given as “enlarged”. The “toxicity to the major organ in mice” value with Kunming mice (20 mg/kg) is on record as “no apparent toxicity”. For the same compound, the “clinical signs in the eyes, skin, and fur” value in the series on Kunming mice (40 mg/kg) is “no remarkable clinical signs”. In the series on Kunming mice (setting [1]), the ascites at dissection result is listed as “Ascites were detected” and the “liver volume at dissection” value is on record as “decreased liver volume”. In the series with Kunming mice (highest dose group (40 mg/kg)), the gain of bodyweight result is “lower than the other three groups”. Also, in the series with Kunming mice (single dose 10, 20, 40 mg/kg i.p.), the mortality entry is “No mortality occurred”. Also, the “inhibition on the Janus kinases 2” value against JAK2 is recorded as “weak inhibition”. For the same compound, the IC50 (in general, the point on the concentration scale where inhibition reaches its midpoint) against JAK2 (Inhibitory effect (IC50) JAK2 Repeat 1, Repeat 1) worked out at 41.3 µM. The IC50 on JAK2 (Inhibitory effect (IC50) JAK2 Repeat 2, Repeat 2) came to 76.6 µM. Moreover, at MAPK10, the “effect on MAPK10” value was “did not have any significant effect”. Further, the “early and late apoptosis” value in the series on MDA-MB-231 cells (MDA-MB-231, 1 μM) was “induced both early and late apoptosis”. In addition, the “induction of cell apoptosis” value in the series on MDA-MB-231 cells (MDA-MB-231, 48 h of treatment) was “induce cell apoptosis in a dose-dependent manner”.
